Experimental data published in paper PMC4800303 (British Journal of Cancer, 2016).
Values after ≈ are worked out from the molar mass of the structure shown.

Tests used:
Total Rb = assay: Abemaciclib-mediated inhibition of Total Rb in xenograft tumours; format: in vivo, mice; conditions: 50 mg kg^−1 every day
Outline: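 Colo-205 xenograft mice given abemaciclib 50 mg kg⁻¹ orally once daily for 56 days; tumour collected at 28 and 56 days, n=5 per time point. Tumour lysates assayed for Total Rb alongside pRb, TopoIIα and pHH3. Data were added to a refit of the cell-cycle PK/PD model.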

[1] = Pharmacokinetics in xenograft tumour-bearing mice; format: in vivo; conditions: vemurafenib and abemaciclib coadministered; data not shown
[2] = tested on: phospho-(ser780)-Rb (pRb); format: in vivo, mice; conditions: Mus musculus, COLO 205, read-out: IC50,Abemaciclib
Outline: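 Semimechanistic PK/PD model with four sequential transit compartments (early G1, late G1, S, G2/M). pRb, TopoIIα and pHH3 represent late G1, S and G2/M phase density. Model refitted to colo-205 xenograft biomarker data, including Total Rb after single or daily oral 50 mg kg⁻¹ abemaciclib. Population approach for longitudinal data. IC50 is an estimated model parameter.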

[3] = tested on: BRAF-mutated (V600E/K) metastatic melanoma; conditions: pivotal phase III registration trial; ref Chapman et al., 2011; cited from earlier work
pRb = assay: Biomarker model: effect of vemurafenib on pRb in A375 xenograft tumours; format: in vivo, mice; conditions: Mus musculus, A-375, read-out: Inhibition of pRb
Outline: (§1)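 A375 xenograft mice given single oral vemurafenib: 15 mg kg⁻¹ with blood and tumour at 1, 2, 6, 12, 24, 48 h; 7.5, 30 or 60 mg kg⁻¹ with sampling at 4, 8, 24 h; n=5 per time point. Tumour biomarkers expressed as percentage of vehicle control. Plasma PK fitted by one-compartment model with saturable absorption; indirect response model links concentration to pMEK, driving pERK; values from model fitting/simulation.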

A375 xenograft tumours = assay: Tumour growth inhibition and tumour model in A375 xenograft tumours; format: in vivo, mice; conditions: continuous vemurafenib treatment; estimated
Outline: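 A375 xenograft mice received vemurafenib 15 mg kg⁻¹ twice daily for 48 days to allow resistance. They then received abemaciclib 90 mg kg⁻¹ daily or continued vemurafenib for 28 days (n=8 per group), with vehicle controls (n=8). Tumour size was measured every 3–4 days for ∼13 weeks. Time to resistance was estimated by the tumour growth model with a modulator compartment.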

Cyclin D1 = assay: Biomarker model: effect of vemurafenib on Cyclin D1 in A375 xenograft tumours; format: in vivo, mice
Outline: as §1

[4] = tested on: phospho-(ser217/221)-mitogen-activated protein kinase kinase (pMEK); format: in vivo, mice; conditions: after a 15 mg kg^−1 dose of vemurafenib
Outline: as §1

[5] = tested on: phospho-(thr202/tyr204)-ERK (pERK); assay: Biomarker model: effect of vemurafenib on pERK in A375 xenograft tumours; format: in vivo, mice
Outline: as §1

[6] = after a 15 mg kg^−1 dose of vemurafenib
[7] = continuous vemurafenib, at time to resistance (∼30 days), model

IC50 [2]	Compound	Inhibition of Total Rb (Total Rb)	Pharmacokinetics after coadministration [1]	Progression-free survival (PFS) [3]	inhibition at 15 mg/kg (pRb)	Time to resistance (A375 xenograft tumours)	inhibition at 15 mg/kg (Cyclin D1; Mus musculus, A-375, read-out: Inhibition of Cyclin D1)	Time of maximum inhibition of Cyclin D1 (Cyclin D1; [6])	Elevation of Cyclin D1 over baseline at resistance (Cyclin D1; [7])	Time of maximum inhibition of pMEK [4]	Time of maximum inhibition of pERK [5, 6]	Elevation of pERK over baseline at resistance [5, 7]
4.99 ng/mL (≈ 9.85 nM)	CCN1CCN(Cc2ccc(Nc3ncc(F)c(-c4cc(F)c5nc(C)n(C(C)C)c5c4)n3)nc2)CC1 [abemaciclib]	~40%	neither vemurafenib nor abemaciclib exhibited altered pharmacokinetics after coadministration	–	–	–	–	–	–	–	–	–
–	CN(C)/N=N/c1[nH]cnc1C(N)=O [dacarbazine]	–	–	1.6 months	–	–	–	–	–	–	–	–
–	CCCS(=O)(=O)Nc1ccc(F)c(C(=O)c2c[nH]c3ncc(-c4ccc(Cl)cc4)cc23)c1F [vemurafenib]	–	neither vemurafenib nor abemaciclib exhibited altered pharmacokinetics after coadministration	5.3 months	50%	~30 days	33%	10 h	nearly twofold	2 h	2 h	nearly twofold
